# Assay results taken from PubChem BioAssay AID1665 (Sanford-Burnham Center for Chemical Genomics, 2009).
# Hit rate of the full screen: of about 190,000 compounds, about 590 (0.31%) were called active.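 Rule for the calls: active = nuclear translocation activity above 50% at 5 µM, with a well cell count of 50 or more; inconclusive = wells under 50 cells across six images, flagged as toxic; inactive = the rest.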 This excerpt belongs to a sample that is enriched for actives.
# Test: modulators of beta-catenin nuclear translocation, primary screen, imaging, HeLa cells, immunofluorescence, high-content (AID 1665);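 for nuclear translocation activity: per-cell ratio of nuclear to cytoplasmic median beta-catenin stain intensity; plate controls were DMSO negative control for no effect and GSK-3 inhibitor IX positive control for full effect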
# Conditions: at 5 µM; cell count: measured here: cell count, cytotoxicity flag; nuclear translocation activity: stronger effect = higher value
# Method in brief: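 Read-out: Nuclear/cytoplasmic beta-catenin signal ratio, % activation | Assay system: Human HeLa cell line | Times: 24 h compound exposure at 37°C, 5% CO2 | Signal: Fluorescence imaging of beta-catenin antibody stain plus DAPI | Dosing: 5 µM primary, 0.02–20 µM confirmation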
SMILES,cell count,nuclear translocation activity
COc1ccc2c(CC(=O)OCC(=O)NC(N)=O)coc2c1,1100 cells,-0.9% (inactive)
Cc1ccc(C(=O)NNC(=O)c2cccs2)cc1,1120 cells,-0.6% (inactive)
Cc1ccc(OCC(=O)N/N=C\c2ccco2)c(C)c1,1340 cells,-1.4% (inactive)
Nc1ccc2nn(-c3ccc(Cl)cc3)nc2c1,1360 cells,1% (inactive)
CCOCCn1c(-c2ccccc2)nc2ccccc21,1340 cells,-0.7% (inactive)
O=[N+]([O-])c1ccc2nc(-c3ccccn3)[nH]c2c1,1380 cells,-0.1% (inactive)
Nc1nnnn1/N=C/c1cc([N+](=O)[O-])ccc1O,1250 cells,2.2% (inactive)
CCCNc1c(N)c(=O)c1=O,1380 cells,-0.4% (inactive)
CCOC(=O)c1ccc(-c2ccc(C(=O)Nc3cccnc3)o2)cc1,659 cells,56.9% (active)
COc1ccc(Cl)cc1C(=O)NNC(=O)c1nc2nc(C)cc(C)n2n1,1330 cells,1.2% (inactive)
CC12C(=O)N(c3ccccc3)C(=O)C1C(c1ccccc1)N1CCCN12 (stereo unspecified),1080 cells,-5.7% (inactive)
COC(=O)c1ccc(S(=O)(=O)NCc2ccccc2)n1C,1270 cells,0.3% (inactive)
Cc1cc(C(=O)NCCc2ccc(Cl)cc2)n(-c2ccccc2)n1,1320 cells,-0.3% (inactive)
COc1ccc(Nc2oc(-c3ccccc3Cl)nc2C#N)cc1,210 cells,156% (active)
COc1ccc(C(=O)CN2C(=O)NC(C)(c3ccc(C)cc3)C2=O)cc1OC (stereo unspecified),931 cells,-3.5% (inactive)
COc1ccc2nc(Nc3nc4ccc(NC(C)=O)cc4s3)sc2c1,875 cells,2.8% (inactive)
Cc1ccc(S(=O)(=O)N2CCCC2CO)cc1 (stereo unspecified),831 cells,-0.4% (inactive)
O=C(Nc1ccc(S(=O)(=O)N2CCOCC2)cc1)c1ccc2ncsc2c1,1420 cells,-1.2% (inactive)
Cc1ccc(C2CC(=O)NC(SCC(=O)OCc3ccccc3)=C2C#N)o1 (stereo unspecified),922 cells,47.9% (inactive)
O=C(N/N=C/c1ccc([N+](=O)[O-])cc1)c1c[nH]c2ccccc12,1150 cells,-1.5% (inactive)
CCOC(=O)N/N=C1\CC(C)S(=O)(=O)c2ccc(Cl)cc21 (stereo unspecified),1360 cells,0.2% (inactive)
Cc1ccc(/C=N/NC(=S)NC2CCCCC2)o1,1310 cells,-0.8% (inactive)

SMILES,cell count,nuclear translocation activity
Cc1cc(C(=O)OCC(=O)NCc2ccco2)c(C)n1-c1ccccc1,337 cells,94.1% (active)
O=C(O)CC1(CC(=O)Nc2cccc(C(F)(F)F)c2)CCCC1,1260 cells,0.5% (inactive)
Cc1cc(C(=O)N/N=C/c2ccccc2[N+](=O)[O-])c(C)o1,1070 cells,-0.2% (inactive)
CCOC(=O)CSC1=C(C#N)C(c2sccc2C)CC(=O)N1 (stereo unspecified),658 cells,69% (active)
O=c1[nH]nc(SCCS(=O)(=O)c2ccc(F)cc2)n1-c1ccccc1C(F)(F)F,1270 cells,2.8% (inactive)
CC(=O)NC(=S)Nc1ccc(NC(=S)NC(=O)c2ccc([N+](=O)[O-])cc2)cc1,1350 cells,-0.9% (inactive)
CSc1ccc(/C=N\NC(=O)COc2ccc(Cl)cc2Br)cc1,812 cells,-1.4% (inactive)
Cc1ccc(NC(=O)/C(=C\c2ccccc2)NC(=O)c2ccco2)cc1,1370 cells,0.2% (inactive)
Cc1cc(F)ccc1NC(=O)C(C)n1c2ccccc2c2nc(=O)cc(C)n21 (stereo unspecified),1290 cells,-0.2% (inactive)
Cc1nn(CC(=O)N/N=C/c2ccc(F)cc2)c(C)c1[N+](=O)[O-],1290 cells,0.3% (inactive)
Cc1cc(=O)oc2cc(OCC3CC(c4ccccc4Cl)=NO3)ccc12 (stereo unspecified),228 cells,168% (active)
COc1ccc(C(=O)NN(C)c2nc(-c3ccccc3)cc(C)c2S(C)(=O)=O)cc1,1220 cells,-2.1% (inactive)
COc1ccc(C)c(Cn2c(-c3nonc3N)nc3ccccc32)c1,720 cells,101% (active)
COC(OC)c1ccnc(SCc2ccccc2Cl)n1,1270 cells,-2.6% (inactive)
COc1ccc(NC(=O)C2CCC(CNc3c(N4CCCCC4)c(=O)c3=O)CC2)c(OC)c1 (stereo unspecified),1350 cells,-0.3% (inactive)
O=C(NC(=O)N1CCSCC1)c1c(Cl)cccc1Cl,1280 cells,0.2% (inactive)
O=C(N/N=C/c1cccc2cccnc12)[C@H]1C[C@@H]1c1ccccc1,1300 cells,2.9% (inactive)
COC(=O)c1sccc1NN1C(=O)c2ccccc2C1=O,1180 cells,-1.9% (inactive)
O=C(Cn1cnc2cc([N+](=O)[O-])ccc2c1=O)NC(=O)NCc1ccccc1,1320 cells,-2.1% (inactive)
O=C(c1c(Cl)cccc1Cl)N1CCN(c2cccc3[nH]ccc23)CC1,1260 cells,-1.5% (inactive)
Oc1ccc(N=Cc2c(O)ccc3ccccc23)cc1,1240 cells,-1.5% (inactive)
Cc1cc2c(cc1C)N(Cc1ccccc1)C1=NCCCN12,1210 cells,-0.7% (inactive)

SMILES,cell count,nuclear translocation activity
C/C(=N/NC(=O)CN1CCN(S(=O)(=O)c2ccc(Br)cc2)CC1)c1ccncc1,1320 cells,-0.5% (inactive)
Cc1noc(C)c1C(=O)OCC(=O)N1CCN(S(=O)(=O)c2ccc3ccccc3c2)CC1,1300 cells,0.1% (inactive)
CSC1=NCCN1C(=O)Cc1cccc2ccccc12,1340 cells,0.5% (inactive)
CCOc1ccccc1NC(=O)CCc1ccc(C)o1,1160 cells,-2% (inactive)
COc1cccc(C2Nc3cccc4cccc(c34)N2)c1,1290 cells,-0.1% (inactive)
O=C(NCc1ccco1)C1CCCN1S(=O)(=O)c1ccccc1C(F)(F)F (stereo unspecified),1300 cells,-0.6% (inactive)
CN(C)C(=O)c1coc2nc3ccccc3nc12,1300 cells,-0.3% (inactive)
COc1ccc(NC(=O)c2cn(-c3ccccc3)nc2SC)cc1,1240 cells,0.1% (inactive)
CCOc1cccc(-n2nnnc2-c2ccc(OC)cc2)c1,184 cells,63.9% (active)
Cc1cc(C)n(-c2nc(C(F)(F)F)nc3ccccc23)n1,998 cells,0% (inactive)
CC(C)(C)NC(=O)/C(=C/c1cccnc1)NC(=O)c1ccco1,1310 cells,-0.7% (inactive)
CCCC(=O)Nc1nc2ccc(NC(=O)c3cccnc3)cc2s1,895 cells,-0.7% (inactive)
Nc1ccc(C(=O)OCC(=O)NC2CCS(=O)(=O)C2)cc1[N+](=O)[O-] (stereo unspecified),1260 cells,-3.1% (inactive)
Cc1cnc(NC(=O)CSc2nnc(-c3ccc(Cl)cc3Cl)n2N)s1,1100 cells,-0.9% (inactive)
CC(=O)NNC(=O)c1csc(Cc2c(Cl)sc3ccc(Cl)cc23)n1,1250 cells,-0.8% (inactive)
Cc1ccc(/C=N/NC(=O)CSc2ccccn2)o1,1300 cells,0.7% (inactive)
O=C(COC(=O)c1cc(S(=O)(=O)N2CCCCC2)ccc1Cl)NCc1ccco1,1080 cells,-1.5% (inactive)
CC(=O)NC1=NN(C(C)=O)C(C)(c2ccc(Cl)s2)S1 (stereo unspecified),101 cells,68.6% (active)
Cc1ccc(S(=O)(=O)N(C)CC(=O)OCC(=O)Nc2ccccc2)cc1,1320 cells,-1.1% (inactive)
Cc1cc(CO)nn1-c1ccc([N+](=O)[O-])cc1,1190 cells,-2.5% (inactive)
COC(=O)CNc1nc(Cl)nc(N2CCC(C)CC2)n1,1320 cells,-0.1% (inactive)
COc1ccc(-n2nnnc2-c2nc3ccccc3s2)cc1,953 cells,0.1% (inactive)

SMILES,cell count,nuclear translocation activity
CC(C)Sc1nnc([C@H](Cc2ccccc2)NC(=O)OC(C)(C)C)o1,1410 cells,0.4% (inactive)
COc1ccc(CCNC(=O)C(=O)Nc2ccc3nc4n(c(=O)c3c2)CCCCC4)cc1OC,1400 cells,0.2% (inactive)
CCCC(=O)Nc1ccc2c(c1)nc(CCNC(=O)c1ccco1)n2C,1400 cells,-1.3% (inactive)
CCOC(=O)c1c(NC(=O)NC(C)(C)C)sc2c1CCN(C)C2,1280 cells,0.5% (inactive)
Cc1cccc(N=C2NC(=O)/C(=C/c3cn(C)c4ccccc34)S2)c1,1040 cells,0.7% (inactive)
O=C(O)/C=C/c1ccc2c(c1)OCCO2,1430 cells,-1.2% (inactive)
O=C(O)C(NS(=O)(=O)c1cccc2nsnc12)c1ccccc1 (stereo unspecified),1330 cells,-1% (inactive)
Cn1c(SCC(=O)N2CCOCC2)nnc1-c1ccc2ncccc2c1,1320 cells,0.1% (inactive)
COc1ccc(S(=O)(=O)N(CC(=O)N/N=C/c2ccccc2C(=O)O)c2ccccc2OC)cc1,1300 cells,-0.3% (inactive)
Oc1c(C=Nc2cccc3nsnc23)ccc2ccccc12,317 cells,154% (active)
COc1ccc(C(CC(=O)N2CCN(c3ccccc3)CC2)c2c(O)cc(OC)cc2OC)cc1 (stereo unspecified),1050 cells,0.9% (inactive)
CCCCCCCCCCCCN1C(=O)CSC1c1cccnc1 (stereo unspecified),1170 cells,-0.9% (inactive)
O=C(Nc1ccc(S(=O)(=O)Nc2nccs2)cc1)c1cccc(S(=O)(=O)N2CCOCC2)c1,1290 cells,0.8% (inactive)
Cc1ccc(C(=O)N/C(=C\c2ccco2)C(=O)NC2CCS(=O)(=O)C2)cc1 (stereo unspecified),1360 cells,-0.2% (inactive)
O=[N+]([O-])c1ccc(N=Cc2c(O)ccc3ccccc23)cc1,1330 cells,0.8% (inactive)
COc1cc2nc(Cl)nc(NCCO)c2cc1OC,1310 cells,0.1% (inactive)
Cc1ccc(S(=O)(=O)NC(=O)N2CCCC(C)(C)C2)cc1,1150 cells,0.1% (inactive)
Nc1nonc1-c1nc2ccccc2n1CCC(=O)O,899 cells,-2% (inactive)
O=C(Nc1cccnc1)c1cc([N+](=O)[O-])ccc1Cl,1370 cells,-0.7% (inactive)
Cc1ccc(F)cc1NC(=O)N1CCCN(c2ccc(C(F)(F)F)cn2)CC1,1280 cells,-1% (inactive)
O=C(NCC1CCCO1)c1cc(-c2ccccc2)nc2ccccc12 (stereo unspecified),1120 cells,-2% (inactive)
Cc1nc(-c2nnc(SCC(=O)Nc3cc(C(F)(F)F)cc(C(F)(F)F)c3)n2C)cs1,1370 cells,-0.7% (inactive)
